From ChEMBL document CHEMBL1132342, “Novel hypotensive agents from Verbesina caracasana. 6. Synthesis and pharmacology of caracasandiamide” (1999)
Several values for one entry are separate records, joined by “and”; a condition that tells them apart may be missing. Equal values may be shown once.

Experiments:
Rattus norvegicus [1] = test: Change in systolic blood pressure after iv administration of 1600 ug/Kg in the presence of isoprenaline (agonist) in anesthetized rats; format: functional, Artery
Rattus norvegicus [2] = test: Change in heart rate after iv administration of 800 ug/Kg in anesthetized rats; format: functional
Method in brief: (§1)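 Male Wistar rats (299 ± 3 g) were anesthetized with ethylurethane ip, tracheally cannulated and breathing spontaneously, at 37 °C, and stabilized for 60 min. Doses of 50-3200 µg/kg (ratio 2.0) in saline were injected by femoral vein, 50 µL each. Recordings: femoral arterial BP, electromagnetic abdominal-aortic flow, SV from integrated pulsatile flow, polygraphic RF. Peak changes, mean ± SE, n = 12 (n = 7 at 3200).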

Rattus norvegicus [3] = test: Change in mean aortic flow after iv administration of 100 ug/Kg in anesthetized rats; format: functional; method in brief: as §1
Rattus norvegicus [4] = test: Change in diastolic blood pressure after iv administration of 400 ug/Kg in the presence of noradrenaline (agonist) in anesthetized rats; format: functional, Artery
Method in brief: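 Urethane-anesthetized male Wistar rats (16 rats, two equal groups) received 400 or 1600 µg/kg compound iv. Cardiovascular responses to iv agonist boluses (noradrenaline 1 µg/kg, acetylcholine 2.50 µg/kg, adrenaline, isoprenaline) were measured before and after compound dosing. Peak responses are given as mean ± SE; p < 0.05 versus control mean.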

Rattus norvegicus [5] = test: Change in diastolic blood pressure after iv administration of 400 ug/Kg compound (treatment with hexamethonium (5 mg/Kg, iv)in anesthetized rats; format: functional, Artery
Method in brief: (§2)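 In anesthetized male Wistar rats, responses to iv compound (200–1600 µg/kg, ratio 2.0) were measured alone and under three pretreatments: continuous iv papaverine infusion (1 mg/kg/min), ip reserpine (5 mg/kg/day for 2 days), or iv hexamethonium (5 mg/kg). Peak changes are given as mean ± SE, n = 6 per group; p < 0.05 versus control.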

Rattus norvegicus [6] = test: Change in systolic blood pressure after iv administration of 400 ug/Kg in anesthetized rats; format: functional, Artery
Method in brief: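 Urethane-anesthetized (10% w/v, […] ip in saline) adult male Wistar rats, trachea cannulated, breathing spontaneously, 37 °C. Femoral artery catheter for blood pressure, femoral vein for dosing. Sequential iv doses 50–3200 µg/kg (ratio 2.0) in saline, each given after parameters returned to baseline. Peak changes recorded; means ± SE, n = 12 (n = 7 at 3200 µg/kg).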

Rattus norvegicus [7] = test: Change in diastolic blood pressure after iv administration of 800 ug/Kg compound (treatment with papaverine(1 mg/Kg/min, iv)in anesthetized rats; format: functional, Artery; method in brief: as §2
Rattus norvegicus [8] = test: Change in respiratory frequency after iv administration of 1600 ug/Kg in anesthetized rats; format: functional; method in brief: as §1

## COc1ccc(C2C(c3ccc(OC)c(OC)c3)[C@H](C(=O)NCCCC/N=C(\N)NCC=C(C)C)[C@@H]2C(=O)NCCCC/N=C(\N)NCC=C(C)C)cc1OC (stereo partly specified) [CARACASANDIAMIDE]
Rattus norvegicus [1]
  BP: -43 mmHg
Rattus norvegicus [2]
  Change in heart rate: -4%
  Heart rate: -16 beats min-1
Rattus norvegicus [3]
  Change in mean aortic flow: 15%
  Mean aortic flow: 11 mL/min
Rattus norvegicus [4]
  BP: 15 mmHg
Rattus norvegicus [5]
  BP: -45 mmHg
Rattus norvegicus [6]
  BP: -20 mmHg
  Change in BP: -19%
Rattus norvegicus [7]
  BP: -16 mmHg
Rattus norvegicus [8]
  Change in respiratory frequency: -61 beats min-1 and -64%
